Rows were chosen to be rich in hits. Some 3.5% of all compounds tested hit in one or more screens of this group.
ABCG2 block: human ABCG2 inhibition, ABCB1 as counter-screen; IgMXP3 cells, JC-1 efflux, flow cytometry; inhibition, % at 6.6 µM; Q9UNQ0; AID 1325; actives 0.1% (n = 190,000);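 active = inhibition above 80%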;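 also: 0% = DMSO and 100% = nicardipine control wells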
Target sequence (Q9UNQ0 whole entry, looked up): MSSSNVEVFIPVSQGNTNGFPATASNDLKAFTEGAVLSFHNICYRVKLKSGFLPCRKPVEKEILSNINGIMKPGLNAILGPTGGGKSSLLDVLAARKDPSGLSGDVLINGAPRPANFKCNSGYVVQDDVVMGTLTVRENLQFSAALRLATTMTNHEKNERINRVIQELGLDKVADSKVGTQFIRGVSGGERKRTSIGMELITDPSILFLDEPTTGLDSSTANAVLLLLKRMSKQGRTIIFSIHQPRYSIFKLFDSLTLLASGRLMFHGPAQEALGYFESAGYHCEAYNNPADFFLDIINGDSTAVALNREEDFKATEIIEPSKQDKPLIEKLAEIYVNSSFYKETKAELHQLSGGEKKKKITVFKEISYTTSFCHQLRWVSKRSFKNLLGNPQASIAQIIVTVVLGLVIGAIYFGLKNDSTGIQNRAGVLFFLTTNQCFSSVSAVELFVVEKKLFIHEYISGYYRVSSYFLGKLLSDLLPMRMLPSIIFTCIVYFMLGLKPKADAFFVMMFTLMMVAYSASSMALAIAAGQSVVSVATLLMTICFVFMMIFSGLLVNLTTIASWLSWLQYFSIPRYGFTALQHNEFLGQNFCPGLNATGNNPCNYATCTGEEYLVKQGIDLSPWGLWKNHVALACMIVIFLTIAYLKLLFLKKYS
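Assay system – ABCG2 IgMXP3 and barcoded ABCB1 CCRF-Adr cell mix · Input – 3 million cells/mL in well · Reagent – JC-1 fluorescent substrate · Compound – single test compound dose, 6.6 µM final · Timing – 10 min exposure at 25 °C with rotation, no wash · Detection – flow cytometry of retained JC-1 fluorescence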
MEKK3 PB1 HTS: raises or lowers MEK5 binding to the human MEKK3 PB1 domain; bead-based flow cytometry, Alexa488-MEK5 binding to MEKK3; actives lie on both sides; 0 = blocked by unlabeled MEK5, 100 = vehicle; binding response (% of control), % at 10 µM; actives 1.4% (n = 290,000); AID 1529; Q99759;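 active = binding response more than 3 SD above or below the average of its plate-row segment, actives on both sides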;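 also: Alexa488 bead fluorescence after subtracting the streptavidin-only scavenger bead signal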
MEKK2wt PB1 HTS: raises or lowers MEK5 binding to wildtype human MEKK2 PB1 domain; Q9Y2U5; bead flow cytometry, Alexa488-MEK5 binding to MEKK2 WT; actives lie on both sides; binding response (% of control), % at 10 µM; actives 1.1% (n = 290,000); AID 1531; in the data active = binding response below about 67% or above about 130%
ABCB1 inh: inhibitors of human ABCB1 transporter, ABCG2 counter-screen; P08183; actives 0.067% (n = 190,000); CCRF-Adr cells, JC-1 efflux, flow cytometry; inhibition, % at 6.6 µM; in the data active = inhibition above about 40%;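 also: 0% = vehicle and 100% = reference inhibitor; higher value means more JC-1 retained so stronger ABCB1 efflux block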
MEKK2 mut-MEK5: signal of MEK5 binding to mutant human MEKK2 PB1 domain. actives 0.35% (n = 290,000). percent response, % at 10 µM. bead flow cytometry, Alexa488-MEK5 binding to MEKK2 mutant; in the data active = percent response above about 24%, passing the limit was not always enough
WT yeast gro inh: growth inhibition of WT yeast, mitochondrial fusion screen. actives 2.1% (n = 190,000). AID 1362. inhibition, % at 10 µM. mitochondrial fusion phenotypic screen, WT strain; in the data active = inhibition above about 58%; tested in S. cerevisiae
MEKK2wt confirm: raises or lowers MEK5 binding to wildtype human MEKK2, retest | binding response (% of control), % at 10 µM | AID 1892 | bead flow cytometry, Alexa488-MEK5 binding to MEKK2 WT; actives lie on both sides | actives 2.4% (n = 5,900) | shares compounds with MEKK3 PB1 HTS; in the data active = binding response below about 16% or above about 210%; inactive = in between
MEKK2mut-MEK5: signal of MEK5 binding to mutant human MEKK2, retest | shares compounds with MEKK3 PB1 HTS | bead flow cytometry, Alexa488-MEK5 binding to MEKK2 mutant | percent response, % at 10 µM | actives 2% (n = 5,900); in the data active = percent response mostly above about 71%, no sharp cut-off; inactive = mostly below about 38%;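 also: higher means compound restores mutant binding toward wildtype level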
MEKK3 confirm: confirmation of inhibitors of MEK5 binding to human MEKK3; shares compounds with MEKK3 PB1 HTS; bead flow cytometry, Alexa488-MEK5 binding to MEKK3; stronger effect = lower value; binding response (% of control), % at 10 µM; actives 1.8% (n = 5,900); AID 1894;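 active = binding response below 72% of control, or above a set upper limit, though filed actives all read lower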;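 also: 100% = DMSO only wells and 0% = binding blocked by excess unlabeled MEK5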
* marks the source's active call; other numbers are inactive results; . = no result shown; [ ] = remark or other dose.

SMILES	ABCG2 block	MEKK3 PB1 HTS	MEKK2wt PB1 HTS	ABCB1 inh	MEKK2 mut-MEK5	WT yeast gro inh	MEKK2wt confirm	MEKK2mut-MEK5	MEKK3 confirm
CCOC(=O)Nc1sc(C)c(C)c1C(N)=O	1	99	97	0	9	-14	.	.	.
COc1cc(CCC(=O)NCCc2ccc(F)cc2)cc(OC)c1OC	.	103	100	.	3	.	.	.	.
CN(CC(=O)Nc1cccc(F)c1)C(=O)/C=C/c1ccc2ccccc2n1	.	96	99	.	0	.	.	.	.
Cc1ccc(-n2ncc(-c3nn[nH]n3)c2N)cc1	.	96	94	.	-8	.	.	.	.
COc1ccccc1NS(=O)(=O)c1cc(NC(=O)CCC(=O)c2cccs2)ccc1Cl	0	147*	108	0	0	10	99	-6	97
O=c1oc2ccc3ccccc3c2c2c1SC(C(F)(F)F)C2 (stereo not drawn)	2	124*	115	0	8	14	94	-7	99
Clc1ccc(-n2c(SCc3nc4ccccc4[nH]3)nnc2-c2ccncc2)cc1	18	101	104	1	5	-6	.	.	.
CCCCNC(=S)Nc1ccc2nc(N3CCN(CC)CC3)cc(C)c2c1	.	111	139*	.	27*	.	144	30	109
CCO/C=C1\SC(=S)N(c2ccc(Cl)cc2)C1=O	.	108	104	.	1	.	.	.	.
CCCCCc1cc(=O)oc2c(C(CCN3CCN(c4ccccc4)CC3)c3ccc4c(c3)OCO4)c(OC)cc(OC)c12 (stereo not drawn)	.	106	134	.	9	.	.	.	.
CC1CCCC(NC(=O)CSc2nnnn2C)C1C (stereo not drawn)	3	0.0*[inhibitor]	-8.0*[inhibitor]	1	-23	13	102	6	105
COc1ccc(C(=O)O)cc1NC(=S)NC(=O)C(c1ccccc1)c1ccccc1	.	101	98	.	3	.	.	.	.
CC(OC(=O)C1=COCCO1)C(=O)Nc1ccc(Oc2ccccc2)cc1 (stereo not drawn)	7	101	102	2	3	-9	.	.	.
Cc1ccc(N=C2NC(=O)/C(=C/c3cn(C)c4ccccc34)S2)cc1C	0	93	88	1	0	45	.	.	.
Cc1c(C(=O)NC2CCCc3ccccc32)oc2ccc(S(=O)(=O)N3CCCC3)cc12 (stereo not drawn)	9	100	99	4	2	-15	.	.	.
COc1cc(C(=O)NC(=S)Nc2ccc([N+](=O)[O-])cc2C)cc(OC)c1OC	11	97	98	1	1	0	.	.	.
C#CCN1C(=O)C(O)(CC(=O)c2cccc(OC)c2)c2ccccc21 (stereo not drawn)	1	1.0*[inhibitor]	1.0*[inhibitor]	0	-18	-4	108	6	103
CCC1(C)Cc2ccccc2-c2nc3n(c(=O)c21)CCCCC3 (stereo not drawn)	9	101	103	1	0	23	.	.	.
OCc1nnc2c3ccccc3c(-c3ccccc3)nn12	8	122*	118	1	10	4	106	8	103
COc1ccc2cc1Oc1ccc(cc1)CC1c3c(cc(OC)c4c3Oc3cc5c(cc3O4)CCNC5C2)CCN1C (stereo not drawn)	.	75	186*	.	30*	.	174	50	107
CCCCCC(=O)Nc1cccc(C2=NOC3(C2)C[C@H](C(N)=O)N(C(=O)COc2ccc(Cl)cc2)C3)c1 (stereo partly drawn)	.	3.0*[inhibitor]	6.0*[inhibitor]	.	-1	.	99	-5	99
c1ccc(CCNCCCOc2cccc3ccccc23)cc1	.	118	161*	.	33*	.	151	37	108
COC(=O)[C@@H](NCc1cccc(CN[C@H](C(=O)OC)c2ccccc2)c1)c1ccccc1	.	107	163*	.	8	.	91	-7	93
ClCc1nnc(-c2cc3c(s2)CCCC3)o1	10	101	102	0	3	-4	.	.	.
COc1ccc(C)cc1Nc1n[n+](-c2ccccc2)c(-c2ccc(NC(C)=O)cc2)s1	.	106	142*	.	10	.	147	30	107
SMILES	ABCG2 block	MEKK3 PB1 HTS	MEKK2wt PB1 HTS	ABCB1 inh	MEKK2 mut-MEK5	WT yeast gro inh	MEKK2wt confirm	MEKK2mut-MEK5	MEKK3 confirm
O=C(c1ccc(F)cc1)N1CCN2C(=O)c3ccccc3C12c1ccccc1 (stereo not drawn)	.	60*[inhibitor]	66	.	-38	.	103	-2	101
COC(=O)c1cc(NC(=O)c2ccc(F)cc2)cc(C(=O)OC)c1	3	89	.	1	103*	-5	98	-2	98
Cc1cc(CNC(=O)c2cccc(OC3CCN(S(=O)(=O)N(C)C)CC3)c2)on1	.	100	98	.	3	.	.	.	.
COc1ccc(N2CCN(C(=O)C(=O)c3cn(CC(=O)N4CCOCC4)c4ccccc34)CC2)cc1	.	95	100	.	-1	.	.	.	.
Cc1c(C(=O)N2CCN(C)CC2)oc2ccc(S(=O)(=O)N3CCOCC3)cc12	4	2.0*[inhibitor]	2.0*[inhibitor]	1	-16	-22	98	-2	96
Cc1nn2c3ccccc3n(C)c2nc1=O	0	106	102	0	4	-5	.	.	.
O=C1CC(c2ccccc2)CN1C(=O)c1cccnc1 (stereo not drawn)	4	141*	124	1	6	-28	102	0	99
CCC(=O)Nc1ccc2c(c1)ncn2C	0	75*[inhibitor]	81	0	-5	3	108	1	103
Nc1ccc(Oc2ccc(Br)cc2)cc1	0	72*[inhibitor]	97	0	-1	-16	104	4	103
C=C(C)Cn1c(CCn2c3ccccc3c3ccccc32)n[nH]c1=S	-8	134*	102	-1	4	22	91	1	101
O=c1cc(CO)oc(CN2CCCC2)c1O	2	.	.	1	.	15	.	.	.
Cc1ccc(CCN2CC(C(=O)NCCN3CCOCC3)CC2=O)cc1 (stereo not drawn)	0	104	101	0	10	25	.	.	.
CCS(=O)(=O)N1Cc2ccccc2CC1C(=O)Nc1ccc(OC)cc1 (stereo not drawn)	0	2.0*[inhibitor]	1.0*[inhibitor]	0	-23	-2	96	-4	97
CCCC(=NC(C)CC)C1=C(O)CC(c2ccccc2)CC1=O (stereo not drawn)	.	93	95	.	-3	.	.	.	.
